Test: Toxicity liver stage against HepG2, at 10uM
Assay type: cell-based
Set-up: test concentration 10 uM, cell line HepG2-A16-CD81EGFP
Conditions: human, HepG2-A16-CD81EGFP cells; read-out: INHIBITION
Method in brief: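 Uninfected HepG2-A16-CD81EGFP cells, 3 × 10^3 per well, 1536-well, plated on prespotted compound at 10 μM final, parasite-free screening media added to match infected plates; puromycin 10 μM positive, DMSO 0.5% negative; run in parallel with 48 h PbLuc assay at 37 °C, 5% CO2; viability by CellTiter-Glo luminescence, normalized to controls.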

For `c1cc(-c2nnc([C@H]3CCN(C4CCCCC4)C3)o2)ccn1`, the cytotoxicity at 10 µM was -102%.

`CCCS(=O)(=O)N1Cc2c(ncn2Cc2ccccc2)C[C@H]1C(=O)OC` gave a cytotoxicity at 10 µM of 0.434%.

`O[C@H]1CC[C@@H](Cc2cc(-c3ccccn3)on2)O[C@@H]1CNCC1CC1` gave a cytotoxicity at 10 µM of -4.05%.

For `O=S1(=O)c2ccccc2C(O)CN1CCO` (centres undefined), the cytotoxicity at 10 µM was 2.37%.

`Cc1nnc(C2CCN(C(=O)c3ccc4[nH]ccc4c3)CC2)s1` gave a cytotoxicity at 10 µM of 15%.

`Fc1ccc2c(c1)C1(CCNCC1)CC2OCC1CC1` (centres undefined) gave a cytotoxicity at 10 µM of 4.92%.

Molecule `Cn1cccc1C(=O)NCc1cnc2n1CCN(C(N)=O)CC2` has a cytotoxicity at 10 µM of 0.312%.

In the case of `O=C(c1ccoc1)N1CCO[C@]2(CCC[C@@H]2COCc2ccncc2)C1`, the cytotoxicity at 10 µM is reported as 0.341%.

With `COCC(=O)N1CCN(C)c2ncccc2C1` the cytotoxicity at 10 µM was -3.1%.

Molecule `Cc1ncoc1C(=O)N1C[C@@H]2COC[C@]2(c2nnc(C3CC3)o2)C1` has a cytotoxicity at 10 µM of -2.08%.

With `O=C(c1cccs1)N1CCC2(CC1)CC(Oc1ccccc1)CO2` (centres undefined) the cytotoxicity at 10 µM was 15.4%.

Work on `N#Cc1ccc(OC[C@]23COC[C@H]2CN(Cc2ccoc2)C3)nc1` yielded a cytotoxicity at 10 µM of -0.762%.

`Cc1nc(N2CCCC2)nc2c1CCN(C(=O)NC1CCCC1)CC2` showed a cytotoxicity at 10 µM of 3.8%.

Molecule `Cc1cccn2c(=O)cc(OC(=O)c3ccc(OC(C)C)cc3)nc12` has a cytotoxicity at 10 µM of 10%.

With `CCOc1cc(-c2cc(=O)n3c(n2)CCCCC3)ccc1O` the cytotoxicity at 10 µM was 1.32%.

Molecule `Cc1noc(C)c1CN1CCOC2(CCCN(c3nccs3)C2)C1` (centres undefined) has a cytotoxicity at 10 µM of 2.39%.

Work on `Cc1c(Cl)c(C(=O)NCc2ccc(F)cc2)nn1C` yielded a cytotoxicity at 10 µM of -2.26%.

In the case of `CCc1cc(=O)n(CC(=O)NCC2CCCO2)c(-c2cccc(F)c2)n1` (centres undefined), the cytotoxicity at 10 µM is reported as -1.61%.

`CC(Cn1cccn1)NC(=O)c1cc(C2CC2)nc2c1cnn2C` (centres undefined) gave a cytotoxicity at 10 µM of 0.351%.

With `Cc1ncc(C(=O)N2CCOC(C(=O)N3CCCCC3)C2)c(C)n1` (centres undefined) the cytotoxicity at 10 µM was 1.14%.

In the case of `Cc1nc(O)cc([C@@H]2CN(S(=O)(=O)N(C)C)C[C@H]2c2ccccc2F)n1`, the cytotoxicity at 10 µM is reported as 5.8%.

Molecule `COc1ccc(OCCc2cc(C3CNCCO3)nn2C)cc1` (centres undefined) has a cytotoxicity at 10 µM of 7.13%.

`Cc1cc(NCCNS(=O)(=O)c2cn(C)nc2C)c2ccccc2n1` showed a cytotoxicity at 10 µM of 1.78%.

Molecule `CN1CCCC1c1ccnc(-c2ccccn2)n1` (centres undefined) has a cytotoxicity at 10 µM of -5.26%.

For `CC(C)(C)OC(=O)N1CCN(c2ccc(F)cc2)CC1C(=O)O` (centres undefined), the cytotoxicity at 10 µM was -1.73%.

For `CN(C)C(=O)C1(C)CN(Cc2cn(C)c3ccc(F)cc23)CCO1` (centres undefined), the cytotoxicity at 10 µM was 4.57%.

With `CNC(=O)CN1CCOC(c2cccc(N)n2)C1` (centres undefined) the cytotoxicity at 10 µM was -5.22%.

Work on `Cc1noc(C)c1-c1ccc(C2CCCN2C(=O)c2cccnc2)nc1` (centres undefined) yielded a cytotoxicity at 10 µM of 4.7%.

In the case of `CNC(=O)c1ccc(C2CN(C(=O)c3scnc3C)CCO2)nc1` (centres undefined), the cytotoxicity at 10 µM is reported as 19.7%.

`Cc1ccc2cc(CNCCCN3CCOCC3)c(=O)[nH]c2c1C` gave a cytotoxicity at 10 µM of -10.1%.

With `Cc1cc(C)c2ncc(C#N)c(NC3CCN(CC(N)=O)CC3)c2c1` the cytotoxicity at 10 µM was -4.38%.

With `CC(C)(CNc1ccccc1S(=O)(=O)C(F)F)N1CCOCC1` the cytotoxicity at 10 µM was 12.2%.

For `COCCN1CC(C(=O)NCc2ccc(C)s2)CC1=O` (centres undefined), the cytotoxicity at 10 µM was 5.27%.

For `CCCN(Cc1cnn(C)c1)S(=O)(=O)c1cc(C)cc(F)c1`, the cytotoxicity at 10 µM was 16.2%.

Work on `CN(C)c1ncccc1CNCc1cccc(O)c1` yielded a cytotoxicity at 10 µM of 5.05%.

For `CC(O)c1cnn(-c2ccccc2)c1` (centres undefined), the cytotoxicity at 10 µM was -1.55%.

`O=C(CN1CCCS1(=O)=O)Nc1ccc(OC2CCCC2)cc1` gave a cytotoxicity at 10 µM of -7.31%.

`CNC(=O)NC(=O)CN(C)C(c1cccnc1)c1ccc(F)cc1F` (centres undefined) showed a cytotoxicity at 10 µM of 5.3%.

`CCCC(=O)NC(Cc1ccc(C)cc1)c1ccccn1` (centres undefined) showed a cytotoxicity at 10 µM of -2.25%.

For `Cc1ccc(-c2nc(C(=O)N(C)CC(=O)N3CCCC3)cs2)c(C)c1`, the cytotoxicity at 10 µM was -2.28%.

In the case of `CN(Cc1nc(C(C)(C)C)no1)C1CCS(=O)(=O)C1` (centres undefined), the cytotoxicity at 10 µM is reported as 15.2%.

With `CCOC(=O)c1ccc(CNC(=O)c2ccc(C)nc2)o1` the cytotoxicity at 10 µM was 10.6%.

For `Cn1c(C2CC2)nc2cc(NC(=O)C3CCOC3)ccc21` (centres undefined), the cytotoxicity at 10 µM was 3.09%.

`CCCn1cc(NC(=O)c2ccc(S(C)(=O)=O)cc2)ccc1=O` showed a cytotoxicity at 10 µM of -13.1%.

With `Cc1ccc(C(N)=O)cc1NCCOc1cccc(C#N)c1` the cytotoxicity at 10 µM was 2.87%.

In the case of `O=C1CC2(CCCC2)C(=O)N1CC(O)COCc1ccccc1F` (centres undefined), the cytotoxicity at 10 µM is reported as 0.927%.

`CC(C)(CC(=O)Nc1cccc(Oc2ccccn2)c1)C(=O)O` gave a cytotoxicity at 10 µM of -17.6%.

`CC(C)C1CN(S(=O)(=O)c2ccc(C#N)cc2)CCS1` (centres undefined) gave a cytotoxicity at 10 µM of 6.88%.

With `CCOCc1nnc(NCc2ccsc2)o1` the cytotoxicity at 10 µM was -0.432%.

`CN1C(=O)CCc2cc(NC(=O)C3CC(=O)N(CC4CC4)C3)ccc21` (centres undefined) showed a cytotoxicity at 10 µM of -12.2%.

Work on `Cc1noc(-c2ccnc(N3CCCN(C4CCOCC4)CC3)c2)n1` yielded a cytotoxicity at 10 µM of -2.85%.

Work on `Cn1ccc(NC2CCN(C3CC3)C2=O)n1` (centres undefined) yielded a cytotoxicity at 10 µM of 7.31%.

For `Cc1ncsc1CNC(=O)CCN1CCN(c2ccccn2)CC1`, the cytotoxicity at 10 µM was 2.31%.

Molecule `COc1cccc2c1N(S(=O)(=O)c1cc(C(=O)O)cs1)CCC2` has a cytotoxicity at 10 µM of -1.95%.

Source: ChEMBL document CHEMBL4513216, “Probing the Open Global Health Chemical Diversity Library for Multistage-Active Starting Points for Next-Generation Antimalarials” (ACS Infect Dis, 2020)
